Test results taken from ChEMBL document CHEMBL1156753, “Structural studies of pterin-based inhibitors of dihydropteroate synthase” (J Med Chem, 2010).

Key:
Dihydropteroate synthase [1] = target: T1, Dihydropteroate synthase (Bacillus anthracis, UniProt Q81VW8); test: Inhibition of Bacillus anthracis DHPS expressed in Escherichia coli BL21 (DE3) after 30 mins
T1 sequence (Q81VW8 whole entry): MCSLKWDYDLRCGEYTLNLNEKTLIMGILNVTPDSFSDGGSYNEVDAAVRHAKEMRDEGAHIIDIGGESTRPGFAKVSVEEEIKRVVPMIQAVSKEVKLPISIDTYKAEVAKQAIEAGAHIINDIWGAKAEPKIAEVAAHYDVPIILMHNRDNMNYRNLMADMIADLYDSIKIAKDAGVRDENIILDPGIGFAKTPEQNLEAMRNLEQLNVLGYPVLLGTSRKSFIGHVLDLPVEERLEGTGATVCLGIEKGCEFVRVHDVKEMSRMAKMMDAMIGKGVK
Outline: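 Radiometric assay at 37 °C for 30 min: 5 μM 14C pABA, 10 μM enzymatically prepared dihydropterin diphosphate, 10 mM MgCl2, 2% DMSO, 50 mM HEPES pH 7.6, 5 ng DHPS, over a range of inhibitor concentrations. The reaction was stopped with acetic acid on ice. 14C dihydropteroate was separated from pABA by PEI-cellulose TLC and quantified by phosphorimaging. IC50 was obtained by curve fitting.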

[2] = target: T2, Dihydropteroate synthase (Bacillus anthracis) (UniProt Q81VW8); test: Inhibition of Bacillus anthracis DHPS expressed in Escherichia coli BL21 (DE3) at 250 uM after 30 mins
T2 sequence (whole entry): T1 sequence (Q81VW8 whole entry)
Outline: (§1)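 Reaction held 5 μM 14C pABA, 10 μM enzymatically prepared dihydropterin diphosphate, 10 mM MgCl2, 2% DMSO, 50 mM HEPES pH 7.6, 10 ng DHPS. Product was separated by PEI-cellulose TLC and quantified by phosphorimaging as percent inhibition.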

Dihydropteroate synthase [3] = target: T1, Dihydropteroate synthase; test: Binding affinity to Bacillus anthracis DHPS expressed in Escherichia coli BL21 (DE3) after 30 mins by isothermal titration calorimetry
Outline: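 ITC at 25 °C in 40 mM HEPES, 4 mM MgCl2, pH 7.6; 5% DMSO added to the buffer for the inhibitor titration. Protein was dialyzed against 50 mM HEPES, 5 mM MgCl2, pH 7.6. Nineteen injections of 500 μM ligand went into 20 μM DHPS. Kd was fitted to a one-site binding model.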

[4] = target: T2, Dihydropteroate synthase (Bacillus anthracis); test: Inhibition of Bacillus anthracis DHPS expressed in Escherichia coli BL21 (DE3) at 500 uM after 30 mins; outline: as §1

SMILES | IC50 (Dihydropteroate synthase [1]) | inhibition [2] | Kd (Dihydropteroate synthase [3]) | inhibition [4]
Nc1nc(N)c(N=O)c(=O)[nH]1 | 8 µM | 81% | – | –
CN1CC(C(=O)O)=Nc2c1nc(N)[nH]c2=O | 32.4 µM | 93% | 5.26 µM | –
Nc1nc2ncc(C(=O)O)nc2c(=O)[nH]1 | – | – | – | 37%
Cn1c(=O)c2nc(C=O)c(=O)[nH]c2n(C)c1=O | – | – | – | 44%
Nc1ccc(C(=O)O)cc1 [AMINOBENZOIC ACID] | – | – | 5.62 µM | –
Nc1nc2c(c(=O)[nH]1)N=C(CCNc1ccc(C(=O)O)cc1)CN2 | 25.9 µM | – | – | 100%
Nc1nc(N)c([N+](=O)[O-])c(=O)[nH]1 | 109 µM | 80% | – | –
Cn1c(=O)c2nc(C(=O)O)c(=O)[nH]c2n(C)c1=O | – | – | – | 33%
Cc1cc(/C=C2/C(=O)N=C(O)N=C2O)c(C)n1C | – | – | – | 35%
Nc1nnc(N)c2[nH]cnc12 | > 500 µM | – | – | 32%
CC1CNc2nc(N)[nH]c(=O)c2N1 (centres undefined) | – | – | – | 67%
Nc1nc2[nH]c(=O)c(C(=O)O)nc2c(=O)[nH]1 | 269 µM | – | – | 70%
CN1CC(CC(C)(C)O)=Nc2c1nc(N)[nH]c2=O | 215 µM | – | – | 54%
Nc1nc2nc3c(nc2c(=O)[nH]1)CCCC3 | – | – | – | 31%
NC(=O)c1nc[nH]c1C(N)=O | – | – | – | 32%
Nc1nc2[nH]c(S)nc2c(=O)[nH]1 | – | 0% | – | –
Nc1nc2ncc(CCNc3ccc(C(=O)O)cc3)nc2c(=O)[nH]1 | 87.1 µM | – | – | 76%
Nc1ccc2nc(CCc3nc4ccc(N)cc4[nH]3)[nH]c2c1 | – | – | – | 62%
CNc1nc(N)[nH]c(=O)c1[N+](=O)[O-] | – | – | – | 53%
Nc1ncc(Oc2ccccc2)c(=O)[nH]1 | – | – | – | 37%
CN1CC=Nc2c1nc(N)[nH]c2=O | 86.7 µM | – | – | 76%
Nc1nc(NCCCOc2ccc(C(=O)O)cc2)c(N=O)c(=O)[nH]1 | – | – | – | 79%
CC(C(=O)O)c1nn(C)c2nc(N)[nH]c(=O)c2c1=O (centres undefined) | 19.8 µM | – | – | 97%
